Measured values published in ChEMBL document CHEMBL5724801, “EUbOPEN Chemogenomics Library - Multiplex” (2024).
Where “and” joins values, the source holds several entries; their conditions need not be identical. Equal entries are not always repeated.

Tested on: U2OS
Assay: Multiplex assay against U2OS
Format: toxicity, cell-based
Conditions: human
Outline: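 Hoechst33342, BioTracker Green Microtubule Cytoskeleton Dye, MitoTracker Red and Annexin V Alexa Fluor 680 were added to live cells at seeding, and imaging on a CQ1 microscope at 37°C and 5% CO2 followed compound addition. Gating by CellPathfinder machine learning separated cells into Hoechst high-intensity objects or normal cells, then normal cells into healthy, pyknosed or fragmented nuclei, then pyknosed cells into mitotic or apoptotic. Per cents of healthy-nucleus cells are reported for the tubulin, mitochondrial-mass and membrane-permeability phenotypes.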

[1] = 12 h, 1 µM, compound concentration 1 uM
[2] = 12 h, 10 µM, compound concentration 10 uM
[3] = 24 h, 1 µM, compound concentration 1 uM
[4] = 24 h, 10 µM, compound concentration 10 uM
[5] = 48 h, 1 µM, compound concentration 1 uM
[6] = 48 h, 10 µM, compound concentration 10 uM

c1ccc2nc(N3CCNCC3)ccc2c1 [QUIPAZINE]
Population Apoptotic (%) [1]: 38.46% and 42.86% | Population Fragmented Nuclei (%) [1]: 2.12% and 3.18% | Population Healthy Nuclei (%) [1]: 85.61% and 83.44% | Population Hoechst High Intensity Objects (%) [1]: 0% | Population Membrane Permeable-Phenotype (%) [1]: 0.28% and 1.53% | Population Mitotic Cells (%) [1]: 61.54% and 57.14% | Population Normal (%) [1]: 100% | Population Pyknosed Nuclei (%) [1]: 12.26% and 13.38% | Population Tubulin-Different-Phenotype (%) [1]: 0.28% and 0% | Total Cell Count [1]: 424 and 157 | Population Apoptotic (%) [2]: 41.67% and 21.05% | Population Fragmented Nuclei (%) [2]: 2.14% and 2.94% | Population Healthy Nuclei (%) [2]: 88.24% and 85.88% | Population Hoechst High Intensity Objects (%) [2]: 0% | Population Membrane Permeable-Phenotype (%) [2]: 2.12% and 2.05% | Population Mitochondria Different-Phenotype (%) [2]: 0.61% and 9.59% | Population Mitotic Cells (%) [2]: 58.33% and 78.95% | Population Normal (%) [2]: 100% | Population Pyknosed Nuclei (%) [2]: 9.63% and 11.18% | Population Tubulin-Different-Phenotype (%) [2]: 1.21% and 0% | Total Cell Count [2]: 374 and 170 | Population Apoptotic (%) [3]: 52.86% and 39.13% | Population Fragmented Nuclei (%) [3]: 0.69% and 1.94% | Population Healthy Nuclei (%) [3]: 87.26% and 86.89% | Population Hoechst High Intensity Objects (%) [3]: 0.17% and 0% | Population Membrane Permeable-Phenotype (%) [3]: 0.79% and 3.91% | Population Mitochondria Different-Phenotype (%) [3]: 0.39% and 6.7% | Population Mitotic Cells (%) [3]: 47.14% and 60.87% | Population Normal (%) [3]: 99.83% and 100% | Population Pyknosed Nuclei (%) [3]: 12.05% and 11.17% | Population Tubulin-Different-Phenotype (%) [3]: 1.38% and 0% | Total Cell Count [3]: 582 and 206 | Population Apoptotic (%) [4]: 40.82% and 48% | Population Fragmented Nuclei (%) [4]: 0.76% and 0% | Population Healthy Nuclei (%) [4]: 89.87% and 89.41% | Population Hoechst High Intensity Objects (%) [4]: 0% | Population Membrane Permeable-Phenotype (%) [4]: 1.06% and 3.32% | Population Mitochondria Different-Phenotype (%) [4]: 0.43% and 6.16% | Population Mitotic Cells (%) [4]: 59.18% and 52% | Population Normal (%) [4]: 100% | Population Pyknosed Nuclei (%) [4]: 9.37% and 10.59% | Population Tubulin-Different-Phenotype (%) [4]: 1.28% and 0% | Total Cell Count [4]: 523 and 236 | Population Apoptotic (%) [5]: 43.56% and 50% | Population Fragmented Nuclei (%) [5]: 2.56% and 1.98% | Population Healthy Nuclei (%) [5]: 88.55% and 87.25% | Population Hoechst High Intensity Objects (%) [5]: 0% | Population Membrane Permeable-Phenotype (%) [5]: 0.9% and 1.95% | Population Mitochondria Different-Phenotype (%) [5]: 0.2% and 3.9% | Population Mitotic Cells (%) [5]: 56.44% and 50% | Population Normal (%) [5]: 100% | Population Pyknosed Nuclei (%) [5]: 8.9% and 10.76% | Population Tubulin-Different-Phenotype (%) [5]: 0.9% and 0.32% | Population Apoptotic (%) [6]: 39.47% and 52.17% | Population Fragmented Nuclei (%) [6]: 3.42% and 0.25% | Population Healthy Nuclei (%) [6]: 89.16% and 94.06% | Population Hoechst High Intensity Objects (%) [6]: 0% and 0.25% | Population Membrane Permeable-Phenotype (%) [6]: 0.99% and 2.63% | Population Mitochondria Different-Phenotype (%) [6]: 0.11% and 1.84% | Population Mitotic Cells (%) [6]: 60.53% and 47.83% | Population Normal (%) [6]: 100% and 99.75% | Population Pyknosed Nuclei (%) [6]: 7.42% and 5.69% | Population Tubulin-Different-Phenotype (%) [6]: 1.42% and 0.79% | Total Cell Count [6]: 1024 and 405

CCC(=O)N1CCN(c2ccc(-n3c(=O)ccc4cnc5ccc(-c6cnc7ccccc7c6)cc5c43)cc2C(F)(F)F)CC1 [TORIN1]
Population Apoptotic (%) [2]: 68% and 76% | Population Healthy Nuclei (%) [2]: 55% and 71% | Population Hoechst High Intensity Objects (%) [2]: 1% and 3% | Population Mitochondria Different-Phenotype (%) [2]: 7% | Population Normal (%) [2]: 98% and 96% | Population Tubulin-Different-Phenotype (%) [2]: 5% and 9% | Total Cell Count [2]: 288 and 109 | Population Apoptotic (%) [4]: 77% and 73% | Population Healthy Nuclei (%) [4]: 54% and 72% | Population Hoechst High Intensity Objects (%) [4]: 1% and 2% | Population Mitochondria Different-Phenotype (%) [4]: 9% | Population Normal (%) [4]: 98% and 97% | Population Tubulin-Different-Phenotype (%) [4]: 5% and 3% | Total Cell Count [4]: 287 and 115 | Population Apoptotic (%) [6]: 78% and 82% | Population Healthy Nuclei (%) [6]: 44% | Population Hoechst High Intensity Objects (%) [6]: 7% and 2% | Population Normal (%) [6]: 93% and 97% | Population Tubulin-Different-Phenotype (%) [6]: 8% and 5% | Total Cell Count [6]: 300 and 147
